Experimental data: ChEMBL document CHEMBL1122036, “Use of adenine nucleotide derivatives to assess the potential of exo-active-site-directed reagents as species- or isozyme-specific enzyme inactivators. 3. Synthesis of adenosine 5'-triphosphate derivatives with N6- or 8-substituents bearing iodoacetyl groups” (J Med Chem, 1982)
One block for each compound: values may come before it.

Key:
[1] = Reaction velocity relative to ATP (=1) in yeast hexokinase was determined at 5 mM concentration.; format: ADME; details: 5000 µM
Rattus norvegicus [2] = species on record: Rattus norvegicus; assay: Substrate property, maximum velocity relative to ADP (100) in rat muscle pyruvate kinase was determined; format: ADME, organism-based; details: in vivo
Procedure, shortened: (§1)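 Rat muscle, liver and kidney pyruvate kinase isozymes, isolated as before, with ADP analogues as substrate. Optical density change at 340 nm, 22-24 °C, 1 mL. Five or more substrate concentrations. Km and Vmax come from linear Lineweaver-Burk plots, with Vmax relative to ADP (100).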

[3] = Substrate property, maximum velocity relative to ADP (100) in rat muscle pyruvate kinase was determined; details: in vitro
Rattus norvegicus [4] = species on record: Rattus norvegicus; assay: Maximum velocity in rat liver adenylate kinase II relative to ATP(=100); format: ADME, organism-based; details: in vivo
Procedure, shortened: (§2)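 Rat liver AK II and AK III, isolated as before. Optical density change at 340 nm followed at 22-24 °C in 1 mL. Five or more substrate concentrations; stocks contained equimolar MgCl2. Vmax comes from linear Lineweaver-Burk plots and is expressed relative to ATP (100).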

Rattus norvegicus [5] = species on record: Rattus norvegicus; assay: Maximum velocity in rat liver adenylate kinase III relative to ATP(=100); format: ADME, organism-based; details: in vivo; procedure, shortened: as §2
[6] = molecular target: Adenylate kinase 2, mitochondrial (Rattus norvegicus, UniProt P29410); assay: Competitive inhibition of adenylate kinase II in rat liver with respect to ATP; format: tissue-based
Procedure, shortened: (§3)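 Rat liver adenylate kinase isozymes (AK II, AK III), isolated as before. Read as rate of change in optical density at 340 nm, 22-24 °C, 1 mL final volume. Five or more levels of ATP at each of two inhibitor levels, inhibitor at 1-5 times the inhibition constant. Ki taken from replots of inhibitor concentration vs Lineweaver-Burk slopes. Stocks contained equimolar MgCl2.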

[7] = molecular target: GTP:AMP phosphotransferase AK3, mitochondrial (Rattus norvegicus, UniProt P29411); assay: Competitive inhibition of adenylate kinase III in rat liver with respect to ATP; format: tissue-based; procedure, shortened: as §3
Rattus norvegicus [8] = species on record: Rattus norvegicus; assay: Substrate concentration for half maximum-velocity in rat muscle pyruvate kinase was determined.; format: ADME, organism-based; details: in vivo; procedure, shortened: as §1
Rattus norvegicus [9] = species on record: Rattus norvegicus; assay: Maximum velocity relative to ADP (100) in rat muscle pyruvate kinase was determined; format: ADME, organism-based; details: in vivo; procedure, shortened: as §1
Rattus norvegicus [10] = species on record: Rattus norvegicus; assay: Substrate concentration for half maximum- reaction velocity in rat liver pyruvate kinase; format: ADME, organism-based; details: in vivo; procedure, shortened: as §1
Rattus norvegicus [11] = species on record: Rattus norvegicus; assay: Substrate concentration for half maximum-velocity in rat kidney pyruvate kinase was determined; format: ADME, organism-based; details: in vivo; procedure, shortened: as §1
Rattus norvegicus [12] = species on record: Rattus norvegicus; assay: Substrate property, maximum velocity relative to ADP (100) in rat kidney pyruvate kinase was determined; format: ADME, organism-based; details: in vivo; procedure, shortened: as §1
Rattus norvegicus [13] = species on record: Rattus norvegicus; assay: Substrate property, maximum velocity relative to ADP (100) in rat liver pyruvate kinase was determined; format: ADME, organism-based; details: in vivo; procedure, shortened: as §1

Chain of GTP:AMP phosphotransferase AK3, mitochondrial (P29411 whole entry): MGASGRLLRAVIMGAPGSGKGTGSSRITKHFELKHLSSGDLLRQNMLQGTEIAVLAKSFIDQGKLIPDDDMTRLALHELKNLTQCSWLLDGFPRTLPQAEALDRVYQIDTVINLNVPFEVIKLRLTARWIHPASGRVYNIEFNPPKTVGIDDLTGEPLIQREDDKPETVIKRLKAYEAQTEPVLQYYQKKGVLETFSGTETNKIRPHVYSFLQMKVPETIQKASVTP

SMILES: O=C(CI)NCCCCCCCCNc1ncnc2c1ncn2[C@@H]1O[C@H](COP(=O)(O)OP(=O)(O)OP(=O)(O)O)[C@@H](O)[C@H]1O
Velocity relative to ATP [1]: 1.8

SMILES: CC(=O)NCCCCCCNc1nc2c(N)ncnc2n1[C@@H]1O[C@H](COP(=O)(O)OP(=O)(O)O)[C@@H](O)[C@H]1O
Vmax (Rattus norvegicus [2]): 0%
Vmax [3]: 0%

SMILES: CN(CCCN(C)C(=O)CCCCNc1ncnc2c1ncn2[C@@H]1O[C@H](COP(=O)(O)OP(=O)(O)O)[C@@H](O)[C@H]1O)C(=O)CCCCNC(=O)OCc1ccccc1
Km (Rattus norvegicus [8]): 70 µM
Vmax (Rattus norvegicus [9]): 1.5%

SMILES: Nc1ncnc2c1nc(NCCCCCCCCNC(=O)CI)n2[C@@H]1O[C@H](COP(=O)(O)OP(=O)(O)OP(=O)(O)O)[C@@H](O)[C@H]1O
Velocity relative to ATP [1]: 0.54

Next, values leading:

Vmax (Rattus norvegicus [4]): 0%
Vmax (Rattus norvegicus [5]): 0%
Ki [6]: 1100 µM
Ki [7]: 900 µM
SMILES: CC(=O)N(C)CCCCN(C)c1ncnc2c1ncn2[C@@H]1O[C@H](COP(=O)(O)OP(=O)(O)OP(=O)(O)O)[C@@H](O)[C@H]1O

Velocity relative to ATP [1]: 0.73
SMILES: CN(CCCN(C)C(=O)CCCCNc1ncnc2c1ncn2[C@@H]1O[C@H](COP(=O)(O)OP(=O)(O)OP(=O)(O)O)[C@@H](O)[C@H]1O)C(=O)CCCCNC(=O)CI

Velocity relative to ATP [1]: 1.2
SMILES: CN(CCCCN(C)c1ncnc2c1ncn2[C@@H]1O[C@H](COP(=O)(O)OP(=O)(O)OP(=O)(O)O)[C@@H](O)[C@H]1O)C(=O)CCCNC(=O)CI

Km (Rattus norvegicus [10]): 700 µM
Km (Rattus norvegicus [11]): 1700 µM
Km (Rattus norvegicus [8]): 3600 µM
Vmax (Rattus norvegicus [2]): 20%
Vmax (Rattus norvegicus [12]): 18%
Vmax (Rattus norvegicus [13]): 21%
SMILES: CC(=O)N(C)CCCCN(C)c1ncnc2c1ncn2[C@@H]1O[C@H](COP(=O)(O)OP(=O)(O)O)[C@@H](O)[C@H]1O
